High-throughput results deposited in PubChem BioAssay by several laboratories.
N-glyco inh: blocks N-linked glycosylation in D54 reporter cells; reporter increase, % at 12.5 µM; AID 588692; D54 ERlucT glycosylation luciferase reporter, 24 h; percent of 100 nM tunicamycin response; 360,000 tested, 0.23% active;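 active means mean luciferase reporter signal, scaled so untreated is 0 and the glycosylation-blocking control 100, at or above a set limit in every replicate; inconclusive means mean reaches the limit but not every replicate does; inactive means mean below the limit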;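 further: luciferase carries N-glycosylation sites so blocking glycosylation raises the light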
ALR H2O2 inh: blocks human ALR sulfhydryl oxidase activity; P55789; purified ALR, DTT oxidation, H2O2 HRP-luminol luminescence; inhibition, % (no concentration beside the values); 290,000 tested, 3.8% active; AID 485317;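 active means mean replicate inhibition above about 79%, with every replicate also reaching it, limit read from the data; inconclusive means only one of the two criteria met; inactive means mean below limit and not every replicate reaching it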
Target sequence (P55789 whole entry, looked up): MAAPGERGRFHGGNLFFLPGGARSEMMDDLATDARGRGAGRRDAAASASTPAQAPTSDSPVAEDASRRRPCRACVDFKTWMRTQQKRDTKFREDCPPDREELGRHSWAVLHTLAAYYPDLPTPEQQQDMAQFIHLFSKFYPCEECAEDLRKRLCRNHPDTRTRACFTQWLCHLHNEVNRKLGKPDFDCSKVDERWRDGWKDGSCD
T cell HTS: T cell immune modulation candidate; response (vesicle binding), % at 7 µM; 330,000 tested, 0.068% active; 2C CD8+ T cell-vesicle binding, flow cytometry; hits give low values;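 active means response, share of CD8 T cells binding vesicles, and their 90th percentile fluorescence all below set limits, cut at about 80% in these data, passing the limit was not always enough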;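 further: values below 100% mean blocked vesicle binding to the CD8+ T cells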
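Material: murine 2C transgenic CD8+ T lymphocytes / Also added: QL9-peptide-loaded Drosophila micro-vesicles bearing Ld, ICAM-1 and B7-1 / Schedule: binding step 1.5 h, 37 °C, antibody labelling 20 min, ice / Signal: flow cytometry, PE anti-B7-1 (FL2) versus Alexa647 anti-CD8 (FL8), PFA-fixed / Evaluation: percent CD8+ FL2 mean versus row control / Benchmarks: naked versus QL9-loaded vesicles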
Each line names hits and unclear results; the compound was inactive in the other large screens. Only a selection was taken, and hits are over-represented in it overall.

O=C(Nc1ccc(C(F)(F)F)cc1)C1=NN(C2CCS(=O)(=O)C2)C(=O)CC1 (stereo not given)	none
CSCc1ccc(C(=O)NC(C)c2ccc(-n3ccnc3)cc2)cc1 (stereo not given)	ALR H2O2 inh 98.2
O=C(CN1CCOc2ccccc21)NCc1ccc(F)cc1	ALR H2O2 inh 98.4
COc1cccc(-c2nc(CSCC(=O)NCC3CCCO3)c(C)o2)c1 (stereo not given)	ALR H2O2 inh 99.1
COc1ccc(/C=N/NC(=O)c2cccnc2)cc1CSc1ccccn1	ALR H2O2 inh 98.7
O=C(NC(=S)N(Cc1ccccc1)c1ccccn1)C1CC1	ALR H2O2 inh 99
N=c1c2ccccc2nc2n1CCCCC2	none (no result: ALR H2O2 inh, T cell HTS)
CC(C)(C)S(=O)(=O)N1C[C@H]2CC/C=C\C/C=C\2[C@@H]1CCO	none (no result: ALR H2O2 inh, T cell HTS)
Cc1nnc(Nc2ccc(O)cc2)[nH]c1=O	ALR H2O2 inh 99
COc1ccc(NC(=O)C2CCCN2c2ccc(OC)c(OC)c2)cc1OC (stereo not given)	ALR H2O2 inh 99
CNc1ncc(C(=O)C(C)(C)C)s1	none
O=C(Nc1ccc(N2CCOCC2)cc1)c1cccc(-n2cnnc2)c1	none
COC(=O)c1ccc(NC2=C(Cl)C(=O)OC2OC(=O)c2ccccc2)cc1 (stereo not given)	ALR H2O2 inh 97
O=C(CC1CCCC1)NNC(=O)c1ccc(F)cc1	none
CN(C)S(=O)(=O)c1cccc(-c2cn3cc(Cl)ccc3n2)c1	ALR H2O2 inh 98.4 (no result: T cell HTS)
CCn1ccnc1CNC(=O)c1ccc2oc(C(C)C)nc2c1	none
Cc1cccc(-c2nc(CS(=O)CC(=O)NC3CCCC3)c(C)o2)c1 (stereo not given)	none (no result: ALR H2O2 inh, T cell HTS)
CC1CCN(C(=O)COc2ccc(Nc3ccccc3)cc2)CC1	ALR H2O2 inh 88
Cc1cc(C)c(C)c(S(=O)(=O)N2CCC(C(=O)NNC(=O)c3ccccc3O)CC2)c1C	none (no result: ALR H2O2 inh)
O=C(Nc1ccc(N2CCN(c3ccccc3)CC2)c(F)c1)C1CC1	none
COc1cccc(C2=CC(=O)CC(C)(C)C2)c1OC	none
CCN1CCCC1CNC(=O)c1cc2cc(F)ccc2[nH]1 (stereo not given)	none
COc1ccc(/C=N/NC(=O)c2cccc(OC(F)(F)C(F)F)c2)cc1O	ALR H2O2 inh 96
COC(=O)/C(=N/Nc1ccccc1C)N1CCCc2ccccc21	ALR H2O2 inh 98.3
COc1ccc(NS(=O)(=O)c2cccc(C(=O)NN=Cc3ccc(OC)c(O)c3)c2)cc1	none (no result: ALR H2O2 inh)
COc1ccc(Cc2c(-c3ccc(C)cc3)nc3ccc(Cl)cn23)c(C)c1	none (no result: ALR H2O2 inh, T cell HTS)
Cn1c(=O)c2c(nc3n2CC(COc2ccccc2)O3)n(C)c1=O (stereo not given)	none
Cc1ccc(NC(=O)CN(C)S(=O)(=O)c2ccc3c(c2)n(C)c(=O)c(=O)n3C)cc1	none
CCC(C)[C@H](N)c1nnc(SCC(=O)Nc2cccc(Cl)c2)o1 (stereo not given in full)	none
CN(C(=O)CC1C(=O)NCCN1Cc1cccc(F)c1F)C1CC(C)(C)NC(C)(C)C1 (stereo not given)	none (no result: N-glyco inh)
CC(C)NC(=S)N/N=C/c1c[nH]c2ccccc12	none
CCCOc1cccc(C(=O)N/N=C/c2coc3ccccc3c2=O)c1	ALR H2O2 inh 96.9
O=C(NCc1cccnc1)Nc1ccc2c(c1)OCO2	none
CCOC(=O)C1=C(COC(=O)CCOc2ccc(C)cc2)NC(=O)NC1C (stereo not given)	none
S=c1[nH]nc(-c2cc(-c3ccccc3)n[nH]2)n1/N=C/C(Br)=C/c1ccccc1	N-glyco inh 32
Cc1ccc(NC(=O)N2CCCC2C(=O)Nc2ccc3c(c2)OCO3)cc1 (stereo not given)	none
COc1cc(/C=C/C(=O)OCC(=O)N2CCC(C)CC2)ccc1O	ALR H2O2 inh 99.1
CC(C)(c1cc(Br)c(O)c(Br)c1)c1cc(Br)c(O)c(Br)c1	none
Cc1c(Cl)cccc1N=Cc1ccc([N+](=O)[O-])s1	N-glyco inh 35
CN(Cc1ccccc1)C(=O)COC(=O)CCC(=O)c1ccc(F)cc1	none
O=C(CCl)Oc1ccc2occ(C(=O)c3cccs3)c2c1	ALR H2O2 inh 97.3
C/C(=N\NC(=O)c1cccc(N/N=C(\C)c2ccccc2)c1)c1ccccc1	ALR H2O2 inh 87
COc1ccc(CNC(=O)Cn2cc(C(F)(F)F)ccc2=O)cc1OC	none
Cc1cc2c(N=O)c(NO)ccc2[nH]1	ALR H2O2 inh 79
Fc1ccc(CSc2nc3ccccc3[nH]2)c2ccccc12	none
COc1ccc(/C=N/N=C/c2ccc(OC)c(OC)c2)cc1OC	none (no result: ALR H2O2 inh)
CCCCN(C(=O)CSc1nc2ccccc2s1)c1c(N)n(CCCC)c(=O)[nH]c1=O	ALR H2O2 inh 99
Cc1cccc(-c2nc(CS(=O)CC(=O)NC3CCCC(C)C3C)c(C)o2)c1 (stereo not given)	ALR H2O2 inh 99.2
O=C(NCc1ccccc1)C1CCCN1S(=O)(=O)c1cccc2cccnc12 (stereo not given)	none
Cc1ccc(C(=O)NNC(=O)c2cccc(Br)c2)cc1	none
NCCCCCc1nnc(SCc2cccc(Cl)c2)o1	none
COC(=O)c1ccc(NC(=O)CCS(=O)(=O)c2ccc(Br)cc2)cc1	none
COc1cccc(OC)c1C(=O)NCc1ccco1	none (no result: ALR H2O2 inh, T cell HTS)
CC(=O)/C(=N\Nc1cccc(Cl)c1)Sc1cccc2cccnc12	none
CCOC(=O)N1CCN(C(=O)CCCn2c(=S)[nH]c3ccc(Br)cc3c2=O)CC1	none (no result: ALR H2O2 inh)
O=C(Nc1ccc(N2CCN(Cc3ccccc3Cl)CC2)cc1)c1cccnc1	none
COc1cccc(CN2CCSCC2)c1	none
O=C(Cc1ccccc1[N+](=O)[O-])c1ccc2c(c1)OCO2	none (no result: ALR H2O2 inh, T cell HTS)
C/C(=N/NC(=O)c1ccc(C)s1)c1cccc(NC(=O)COc2ccc(Cl)cc2Cl)c1	none
O=C(NN1CCOCC1)NC12CC3CC(CC(C3)C1)C2	none
Cc1ccc(OCCOc2ccc(S(=O)(=O)N3CCCC3)cc2C(N)=O)cc1	none
N#Cc1c(N)c(C(=O)c2ccccc2)n2c1CCC2	ALR H2O2 inh 92.2
CN1CCc2nc(SCC(=O)Nc3ccc(F)cc3)c(C#N)cc2C1	ALR H2O2 inh 99.1 (no result: N-glyco inh)
CC(NC(=O)CN1CCN(c2ccc(Cl)cc2)CC1)c1ccccc1 (stereo not given)	none (no result: ALR H2O2 inh)
CCOc1ccc(N(CC(=O)Nc2c(C)cc(C)cc2C)C2=NC3CS(=O)(=O)CC3S2)cc1 (stereo not given)	none (no result: ALR H2O2 inh, T cell HTS)
CCCCNC(=O)C1(C)CCCCN1C(=O)c1cc2ccccc2s1 (stereo not given)	none (no result: ALR H2O2 inh, T cell HTS)
Cc1ccc(NC(=S)NNC(=O)c2cn(C)nc2C)cc1	ALR H2O2 inh 96.7
Cc1ccccc1-c1nnn(CC(=O)NC(=O)NC2CCCC2)n1	none
CCOC(=O)N/N=C/c1ccc(OC)c(O)c1	ALR H2O2 inh 93.8
CC(C)C(=O)NCCc1nc(-c2ccc(Cl)cc2)no1	none
N#Cc1c(-c2ccccc2)ccnc1N1CCOCC1	none
COc1ccc(NC(=O)CSCC(=O)Nc2cc(Cl)ccc2N2CCCC2)cc1	ALR H2O2 inh 99
